# Results as given in ChEMBL document CHEMBL1671716, “Antimicrobial susceptibility patterns for recent clinical isolates of anaerobic bacteria in South Korea” (2010).
# Legend:
# Type in all cases: functional
# Hoylesella oralis = assay: Antimicrobial activity against Prevotella oralis after 48 hrs by agar dilution method in presence of 4 ug/ml beta-lactamase inhibitor Tazobactam
# Outline: (§1)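 CLSI agar dilution (M11-A7); inoculum 10^5 CFU applied by replicator; plates incubated anaerobically 48 h at 37°C. For piperacillin-tazobactam, tazobactam held constant at 4 μg/ml.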
# Finegoldia magna [1] = assay: Antimicrobial activity against Finegoldia magna assessed as percent resistant isolates after 48 hrs by agar dilution method in presence of 4 ug/ml beta-lactamase inhibitor Tazobactam
# Outline: (§2)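 CLSI agar dilution on recent Korean clinical anaerobe isolates. Inoculum 10^5 CFU per spot by replicator. Plates incubated in an anaerobic chamber at 37°C for 48 h. For piperacillin plus tazobactam, tazobactam was held constant at 4 μg/ml. Resistance and susceptibility rates derived from MICs.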
# Finegoldia magna [2] = assay: Antimicrobial activity against Finegoldia magna assessed as percent susceptible isolates after 48 hrs by agar dilution method in presence of 4 ug/ml beta-lactamase inhibitor Tazobactam; outline: as §1
# [3] = test system: Bacteroides thetaiotaomicron; assay: Antimicrobial activity against Bacteroides thetaiotaomicron assessed as percent resistant isolates after 48 hrs by agar dilution method in presence of 4 ug/ml beta-lactamase inhibitor Tazobactam; outline: as §2
# Schaalia odontolytica [4] = assay: Antimicrobial activity against Actinomyces odontolyticus assessed as percent susceptible isolates after 48 hrs by agar dilution method in presence of 4 ug/ml beta-lactamase inhibitor Tazobactam; details: pooled result: one value given for 8 cell lines, strains, targets or settings
# Actinomyces israelii = assay: Antimicrobial activity against Actinomyces israelii assessed as percent resistant isolates after 48 hrs by agar dilution method in presence of 4 ug/ml beta-lactamase inhibitor Tazobactam; outline: as §2
# Schaalia meyeri = assay: Antimicrobial activity against Actinomyces meyeri after 48 hrs by agar dilution method in presence of 4 ug/ml beta-lactamase inhibitor Tazobactam
# Outline: (§3)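 MICs by CLSI agar dilution for piperacillin combined with tazobactam, with tazobactam held constant at 4 μg/ml. Clinical anaerobe isolates inoculated at 10^5 CFU by Steers replicator. Plates kept in an anaerobic chamber at 37°C for 48 h.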
# [5] = test system: Parabacteroides distasonis; assay: Antimicrobial activity against Bacteroides distasonis after 48 hrs by agar dilution method in presence of 4 ug/ml beta-lactamase inhibitor Tazobactam; outline: as §3
# Bifidobacterium sp. = assay: Antimicrobial activity against Bifidobacterium sp. after 48 hrs by agar dilution method in presence of 4 ug/ml beta-lactamase inhibitor Tazobactam; outline: as §3
# Bacteroides ovatus = assay: Antimicrobial activity against Bacteroides ovatus after 48 hrs by agar dilution method in presence of 4 ug/ml beta-lactamase inhibitor Tazobactam; outline: as §3
# Actinomyces naeslundii = assay: Antimicrobial activity against Actinomyces naeslundii assessed as percent resistant isolates after 48 hrs by agar dilution method in presence of 4 ug/ml beta-lactamase inhibitor Tazobactam; outline: as §2
# Parvimonas micra [6] = assay: Antimicrobial activity against Peptostreptococcus micros assessed as percent susceptible isolates after 48 hrs by agar dilution method in presence of 4 ug/ml beta-lactamase inhibitor Tazobactam; outline: as §1
# Prevotella bivia = assay: Antimicrobial activity against Prevotella bivia assessed as percent susceptible isolates after 48 hrs by agar dilution method in presence of 4 ug/ml beta-lactamase inhibitor Tazobactam; outline: as §1
# Parvimonas micra [7] = assay: Antimicrobial activity against Peptostreptococcus micros after 48 hrs by agar dilution method in presence of 4 ug/ml beta-lactamase inhibitor Tazobactam; outline: as §1
# [8] = test system: Peptostreptococcus anaerobius; assay: Antimicrobial activity against Peptostreptococcus anaerobius after 48 hrs by agar dilution method in presence of 4 ug/ml beta-lactamase inhibitor Tazobactam; outline: as §1
# Eubacterium sp. = assay: Antimicrobial activity against Eubacterium sp. after 48 hrs by agar dilution method in presence of 4 ug/ml beta-lactamase inhibitor Tazobactam; outline: as §1
# [9] = test system: Bifidobacterium adolescentis; assay: Antimicrobial activity against Bifidobacterium adolescentis after 48 hrs by agar dilution method in presence of 4 ug/ml beta-lactamase inhibitor Tazobactam; outline: as §3
# Schaalia odontolytica [10] = assay: Antimicrobial activity against Actinomyces odontolyticus assessed as percent resistant isolates after 48 hrs by agar dilution method in presence of 4 ug/ml beta-lactamase inhibitor Tazobactam; outline: as §2
# Fusobacterium mortiferum = assay: Antimicrobial activity against Fusobacterium mortiferum after 48 hrs by agar dilution method in presence of 4 ug/ml beta-lactamase inhibitor Tazobactam; outline: as §1
# [11] = test system: Peptoniphilus asaccharolyticus; assay: Antimicrobial activity against Peptoniphilus asaccharolyticus after 48 hrs by agar dilution method in presence of 4 ug/ml beta-lactamase inhibitor Tazobactam; outline: as §1
# Prevotella intermedia = assay: Antimicrobial activity against Prevotella intermedia assessed as percent susceptible isolates after 48 hrs by agar dilution method in presence of 4 ug/ml beta-lactamase inhibitor Tazobactam; outline: as §1
# Bacteroides caccae = assay: Antimicrobial activity against Bacteroides caccae assessed as percent susceptible isolates after 48 hrs by agar dilution method in presence of 4 ug/ml beta-lactamase inhibitor Tazobactam
# Phocaeicola vulgatus = assay: Antimicrobial activity against Bacteroides vulgatus assessed as percent susceptible isolates after 48 hrs by agar dilution method in presence of 4 ug/ml beta-lactamase inhibitor Tazobactam
# [12] = test system: Peptostreptococcus anaerobius; assay: Antimicrobial activity against Peptostreptococcus anaerobius assessed as percent susceptible isolates after 48 hrs by agar dilution method in presence of 4 ug/ml beta-lactamase inhibitor Tazobactam; outline: as §1
smiles,measurement,setting,value
CCN1CCN(C(=O)N[C@@H](C(=O)N[C@@H]2C(=O)N3[C@@H]2SC(C)(C)[C@@H]3C(=O)O)c2ccccc2)C(=O)C1=O [PIPERACILLIN],MIC50,Hoylesella oralis,≤ 0.03 µg/mL
same,MIC90,Hoylesella oralis,4 µg/mL
same,Activity,Finegoldia magna [1],0%
same,Activity,Finegoldia magna [2],100%
same,Activity,[3],7%
same,Activity,Schaalia odontolytica [4],92%
same,Activity,Actinomyces israelii,0%
same,MIC50,Schaalia meyeri,0.5 µg/mL
same,MIC90,Schaalia meyeri,8 µg/mL
same,MIC50,[5],8 µg/mL
same,MIC90,[5],64 µg/mL
same,MIC50,Bifidobacterium sp.,0.5 µg/mL
same,MIC90,Bifidobacterium sp.,8 µg/mL
same,MIC50,Bacteroides ovatus,8 µg/mL
same,MIC90,Bacteroides ovatus,64 µg/mL
same,Activity,Actinomyces naeslundii,0%
same,Activity,Parvimonas micra [6],0%
same,Activity,Prevotella bivia,100%
same,MIC50,Parvimonas micra [7],0.25 µg/mL
same,MIC90,Parvimonas micra [7],16 µg/mL
same,MIC50,[8],0.25 µg/mL
same,MIC90,[8],16 µg/mL
same,MIC50,Eubacterium sp.,0.5 µg/mL
same,MIC90,Eubacterium sp.,8 µg/mL
same,MIC50,[9],0.5 µg/mL
same,MIC90,[9],8 µg/mL
same,Activity,Schaalia odontolytica [10],0%
same,MIC,Fusobacterium mortiferum,0.03 µg/mL
same,MIC50,[11],≤ 0.03 µg/mL
same,MIC90,[11],0.06 µg/mL
same,Activity,Prevotella intermedia,100%
same,Activity,Bacteroides caccae,89%
same,Activity,Phocaeicola vulgatus,89%
same,Activity,[12],100%
